The source made the active and inactive calls. No cut-off for these calls is given here.
Columns and labels:
[1] = target: Epidermal growth factor receptor (Homo sapiens, UniProt P00533); assay: Inhibition of wild-type EGFR (unknown origin) using substrate-biotin by ELISA-based mobility shift assay
[2] = target: Epidermal growth factor receptor (Homo sapiens, UniProt P00533, L858R/T790M); assay: Inhibition of EGFR T790M/L858R double mutant (unknown origin) using substrate-biotin by ELISA-based mobility shift assay
Homo sapiens = species: Homo sapiens; assay: Selectivity ratio of IC50 for wild-type EGFR (unknown origin) to IC50 for EGFR T790M/L858R double mutant (unknown origin)
NCI-H1975 [3] = assay: Antiproliferative activity against human NCI-H1975 cells after 72 hrs by MTT assay; assay type: functional, cell-based; conditions: NCI-H1975, 72 h
Method in brief: (§1)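 MTT assay; cells grown as monolayers in DMEM or RPMI1640 with 10% FBS at 37 °C, 5% CO2 for 24 h, then compound added for 72 h. MTT at 5 μg/mL for 4 h at 37 °C, formazan dissolved in DMSO, absorbance read at 492 nm with 630 nm reference. Each compound tested three times per line; IC50 from averaged determinations.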

A549 [4] = assay: Antiproliferative activity against human A549 cells after 72 hrs by MTT assay; assay type: functional, cell-based; conditions: A549, 72 h; method in brief: as §1
HepG2 = assay: Antiproliferative activity against human HepG2 cells after 72 hrs by MTT assay; assay type: functional, cell-based; conditions: HepG2, 72 h
Method in brief: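 MTT assay; cells grown as monolayers in DMEM or RPMI1640 with 10% FBS at 37 °C, 5% CO2 for 24 h, then compound added for 72 h. Each compound tested three times per line; IC50 from averaged determinations.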

NCI-H1975 [5] = assay: Induction of apoptosis in human NCI-H1975 at 0.25 uM by acridine orange staining-based fluorescence assay; assay type: functional, cell-based
Method in brief: (§2)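 H1975 cells stained with acridine orange after treatment, alongside an untreated control group. Cell and chromatin morphology assessed by fluorescence imaging.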

NCI-H1975 [6] = assay: Induction of apoptosis in human NCI-H1975 assessed as induction of chromatin shrinkage at 0.25 uM by acridine orange staining-based fluorescence assay; assay type: functional, cell-based; method in brief: as §2
NCI-H1975 [7] = assay: Induction of apoptosis in human NCI-H1975 assessed as formation of cells with sharp edge at 0.25 uM by acridine orange staining-based fluorescence assay; assay type: functional, cell-based; method in brief: as §2
NCI-H1975 [8] = assay: Induction of apoptosis in human NCI-H1975 assessed as induction of cell structure destruction at 0.25 uM by H33342 staining-based inverted fluorescence microscopic analysis; assay type: functional
Method in brief: (§3)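 H1975 cells stained with Hoechst 33342 after treatment, alongside an untreated control. Nuclear blue fluorescence, dye uptake, chromatin condensation and cell structure viewed under an inverted fluorescence microscope.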

NCI-H1975 [9] = assay: Induction of apoptosis in human NCI-H1975 assessed as induction of chromatin shrinkage at 0.25 uM by H33342 staining-based inverted fluorescence microscopic analysis; assay type: functional, cell-based; method in brief: as §3
NCI-H1975 [10] = assay: Induction of apoptosis in human NCI-H1975 assessed as induction of membrane damage at 0.25 uM by H33342 staining-based inverted fluorescence microscopic analysis; assay type: functional, cell-based; method in brief: as §3
A549 [11] = assay: Cell cycle arrest in human A549 cells assessed as accumulation of cells at G0/G1 phase at 0.36 uM after 24 hrs by propidium iodide staining-based flow cytometric analysis (reference value: 65.22%); assay type: functional
Method in brief: (§4)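 A549 cells seeded at 1×10^5 per well, grown 24 h, then treated 24 h with vehicle (0.1% DMSO) or compound at several concentrations. Cells fixed in ice-cold 70% ethanol at 4 °C for 12 h, washed in PBS, treated with 1 mg/mL RNase for 30 min at 37 °C, stained with propidium iodide 30 min in the dark. DNA content measured by flow cytometry.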

A549 [12] = assay: Cell cycle arrest in human A549 cells assessed as accumulation of cells at S phase at 0.36 uM after 24 hrs by propidium iodide staining-based flow cytometric analysis (reference value: 32.13%); assay type: functional; method in brief: as §4
A549 [13] = assay: Cell cycle arrest in human A549 cells assessed as accumulation of cells at G2/M phase at 0.36 uM after 24 hrs by propidium iodide staining-based flow cytometric analysis (reference value: 2.65%); assay type: functional; method in brief: as §4
A549 [14] = assay: Cell cycle arrest in human A549 cells assessed as accumulation of cells at G0/G1 phase at 0.72 uM after 24 hrs by propidium iodide staining-based flow cytometric analysis (reference value: 65.22%); assay type: functional; method in brief: as §4
A549 [15] = assay: Cell cycle arrest in human A549 cells assessed as accumulation of cells at S phase at 0.72 uM after 24 hrs by propidium iodide staining-based flow cytometric analysis (reference value: 32.13%); assay type: functional; method in brief: as §4
A549 [16] = assay: Cell cycle arrest in human A549 cells assessed as accumulation of cells at G2/M phase at 0.72 uM after 24 hrs by propidium iodide staining-based flow cytometric analysis (reference value: 2.65%); assay type: functional; method in brief: as §4
A549 [17] = assay: Cell cycle arrest in human A549 cells assessed as accumulation of cells at G0/G1 phase at 1.80 uM after 24 hrs by propidium iodide staining-based flow cytometric analysis (reference value: 65.22%); assay type: functional; method in brief: as §4
A549 [18] = assay: Cell cycle arrest in human A549 cells assessed as accumulation of cells at S phase at 1.80 uM after 24 hrs by propidium iodide staining-based flow cytometric analysis (reference value: 32.13%); assay type: functional; method in brief: as §4
A549 [19] = assay: Cell cycle arrest in human A549 cells assessed as accumulation of cells at G2/M phase at 1.80 uM after 24 hrs by propidium iodide staining-based flow cytometric analysis (reference value: 2.65%); assay type: functional; method in brief: as §4
A549 [20] = assay: Cell cycle arrest in human A549 cells assessed as accumulation at G2/M phase after 24 hrs by propidium iodide staining-based flow cytometric analysis; assay type: functional; method in brief: as §4

Chain of Epidermal growth factor receptor (Homo sapiens, UniProt P00533, L858R/T790M) (P00533 25-1210 T790M/L858R limits assumed): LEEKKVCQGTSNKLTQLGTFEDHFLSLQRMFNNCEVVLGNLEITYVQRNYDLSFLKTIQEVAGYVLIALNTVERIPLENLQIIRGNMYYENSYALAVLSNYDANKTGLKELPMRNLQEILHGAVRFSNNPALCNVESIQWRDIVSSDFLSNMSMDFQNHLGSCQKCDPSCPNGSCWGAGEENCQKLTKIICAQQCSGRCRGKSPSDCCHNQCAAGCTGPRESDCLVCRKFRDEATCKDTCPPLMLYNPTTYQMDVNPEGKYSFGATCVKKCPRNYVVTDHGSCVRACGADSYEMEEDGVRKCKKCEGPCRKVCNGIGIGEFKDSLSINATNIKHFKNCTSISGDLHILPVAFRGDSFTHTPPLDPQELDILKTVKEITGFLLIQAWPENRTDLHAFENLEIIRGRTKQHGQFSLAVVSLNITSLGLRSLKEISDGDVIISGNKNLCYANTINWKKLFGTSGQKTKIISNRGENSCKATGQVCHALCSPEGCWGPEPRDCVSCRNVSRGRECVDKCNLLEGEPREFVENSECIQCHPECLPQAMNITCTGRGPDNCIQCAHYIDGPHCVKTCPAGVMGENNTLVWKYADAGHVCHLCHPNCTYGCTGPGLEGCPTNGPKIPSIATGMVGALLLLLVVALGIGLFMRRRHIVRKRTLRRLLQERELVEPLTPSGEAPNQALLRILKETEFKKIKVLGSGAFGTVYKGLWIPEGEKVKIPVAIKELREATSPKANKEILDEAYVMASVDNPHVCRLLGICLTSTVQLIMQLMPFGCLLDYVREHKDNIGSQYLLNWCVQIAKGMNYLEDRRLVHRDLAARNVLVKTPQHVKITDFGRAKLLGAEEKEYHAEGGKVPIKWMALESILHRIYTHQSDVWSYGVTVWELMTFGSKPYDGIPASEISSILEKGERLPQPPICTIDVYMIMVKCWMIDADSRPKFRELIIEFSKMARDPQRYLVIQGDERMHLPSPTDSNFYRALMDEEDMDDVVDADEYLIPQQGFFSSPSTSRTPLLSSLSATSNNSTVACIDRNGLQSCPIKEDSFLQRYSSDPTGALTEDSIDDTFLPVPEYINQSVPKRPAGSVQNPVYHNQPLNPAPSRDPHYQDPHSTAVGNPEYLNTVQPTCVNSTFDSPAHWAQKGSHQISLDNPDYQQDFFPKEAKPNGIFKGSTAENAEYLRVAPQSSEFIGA
Chain of Epidermal growth factor receptor (Homo sapiens, UniProt P00533) (P00533 whole entry): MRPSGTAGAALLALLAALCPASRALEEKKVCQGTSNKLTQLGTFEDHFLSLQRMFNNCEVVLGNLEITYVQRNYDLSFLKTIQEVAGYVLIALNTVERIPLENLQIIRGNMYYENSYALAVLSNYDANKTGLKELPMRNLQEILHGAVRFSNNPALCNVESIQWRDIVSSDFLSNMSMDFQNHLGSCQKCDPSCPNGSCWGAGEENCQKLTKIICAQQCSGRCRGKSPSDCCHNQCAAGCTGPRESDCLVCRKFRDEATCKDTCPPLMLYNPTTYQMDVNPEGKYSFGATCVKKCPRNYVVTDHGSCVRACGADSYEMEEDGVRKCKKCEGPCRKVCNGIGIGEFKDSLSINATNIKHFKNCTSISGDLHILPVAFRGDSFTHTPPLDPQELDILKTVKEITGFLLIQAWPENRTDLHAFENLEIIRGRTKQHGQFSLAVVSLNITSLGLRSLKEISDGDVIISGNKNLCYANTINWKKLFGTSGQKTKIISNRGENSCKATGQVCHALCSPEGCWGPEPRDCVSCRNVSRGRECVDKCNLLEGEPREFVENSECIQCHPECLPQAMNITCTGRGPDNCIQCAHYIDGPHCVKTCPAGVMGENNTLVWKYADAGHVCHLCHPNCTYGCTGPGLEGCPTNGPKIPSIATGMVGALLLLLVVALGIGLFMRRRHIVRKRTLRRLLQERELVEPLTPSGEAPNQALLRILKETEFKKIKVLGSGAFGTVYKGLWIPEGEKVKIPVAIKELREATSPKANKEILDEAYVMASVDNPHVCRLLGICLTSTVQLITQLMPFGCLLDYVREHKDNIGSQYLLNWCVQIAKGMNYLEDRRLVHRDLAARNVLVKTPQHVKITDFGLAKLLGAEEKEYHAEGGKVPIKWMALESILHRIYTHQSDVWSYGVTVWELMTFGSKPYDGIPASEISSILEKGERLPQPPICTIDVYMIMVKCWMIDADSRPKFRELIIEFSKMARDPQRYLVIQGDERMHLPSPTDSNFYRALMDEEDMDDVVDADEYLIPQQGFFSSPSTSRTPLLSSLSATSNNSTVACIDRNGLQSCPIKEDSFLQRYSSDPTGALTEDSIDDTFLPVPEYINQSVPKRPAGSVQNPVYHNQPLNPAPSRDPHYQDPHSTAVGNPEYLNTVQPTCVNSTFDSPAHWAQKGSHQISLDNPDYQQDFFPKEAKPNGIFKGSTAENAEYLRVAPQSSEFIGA

SMILES: CCC/C=C\C(=O)Nc1cc(Nc2nc(C)cc(-c3cn(C)c4ccccc34)n2)c(OC)cc1N(C)CCN(C)C
- IC50 [1]: 1530 nM
- IC50 [2]: 8 nM
- Ratio IC50 (Homo sapiens): 191
- IC50 (NCI-H1975 [3]): 254 nM
- IC50 (A549 [4]): 329 nM
- IC50 (HepG2): 365 nM
- Activity (NCI-H1975 [5]): Active
- Activity (NCI-H1975 [6]): Active
- Activity (NCI-H1975 [7]): Active
- Activity (NCI-H1975 [8]): Active
- Activity (NCI-H1975 [9]): Active
- Activity (NCI-H1975 [10]): Active
- Activity (A549 [11]): 56.78%
- Activity (A549 [12]): 37.15%
- Activity (A549 [13]): 6.07%
- Activity (A549 [14]): 44.91%
- Activity (A549 [15]): 39.81%
- Activity (A549 [16]): 15.28%
- Activity (A549 [17]): 39.55%
- Activity (A549 [18]): 38.24%
- Activity (A549 [19]): 22.24%
- Activity (A549 [20]): Dose-dependent effect

From ChEMBL document CHEMBL4411272, “Design, synthesis and biological evaluation of AZD9291 derivatives as selective and potent EGFRL858R/T790M inhibitors” (Eur J Med Chem, 2019)
